{"source": "ChEMBL document CHEMBL1152831", "about": "“Synthesis and pharmacological screening of derivatives of isoxazolo[4,5-d]pyrimidine” (2008)", "type_in_all_cases": "functional", "key": {"HOP-92": {"tested_on": "HOP-92", "assay": "Antitumor activity against human HOP92 cells"}, "HCC 2998": {"tested_on": "HCC 2998", "assay": "Antitumor activity against human HCC2998 cells"}, "SF-539": {"tested_on": "SF-539", "assay": "Antitumor activity against human SF539 cells"}, "NCI-H522": {"tested_on": "NCI-H522", "assay": "Antitumor activity against human NCI-H522 cells"}, "CAKI-1": {"tested_on": "CAKI-1", "assay": "Antitumor activity against human Caki1 cells"}, "U-251": {"tested_on": "U-251", "assay": "Antitumor activity against human U251 cells"}, "SK-MEL-2": {"tested_on": "SK-MEL-2", "assay": "Antitumor activity against human SK-MEL-2 cells"}, "K562": {"tested_on": "K562", "assay": "Antitumor activity against human K562 cells"}, "MOLT-4": {"tested_on": "MOLT-4", "assay": "Antitumor activity against human MOLT4 cells"}, "HCT-15": {"tested_on": "HCT-15", "assay": "Antitumor activity against human HCT15 cells"}, "LOX IMVI": {"tested_on": "LOX IMVI", "assay": "Antitumor activity against human LOXIMVI cells"}, "CCRF-CEM": {"tested_on": "CCRF-CEM", "assay": "Antitumor activity against human CCRF-CEM cells"}, "Mus musculus [1]": {"tested_on": "Mus musculus", "assay": "Effect on delayed type hypersensitivity in sheep red blood cells-immunized CBA mouse assessed as foot-pad edema at 100 ug, ip", "how_it_was_run": "(§1)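 Male and female CBA mice, 12 weeks old, sensitized i.v. with 10⁵ SRBCs in 0.2 mL. Compounds were dissolved in DMSO, then diluted in 0.9% NaCl, and given i.p. 2 h later. Controls received saline or diluted DMSO. On day 4, 10⁸ SRBCs in 0.05 mL were injected into the hind footpads. Footpad edema was measured by callipers 24 h later, minus the naive-mouse background. Mean ±SE, t-test.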"}, "Splenocyte [2]": {"tested_on": "Splenocyte", "assay": "Effect on cancavalin-A-induced proliferation in mouse splenocytes at 1 ug/ml assessed as proliferation rate by MTT assay", "how_it_was_run": "(§2)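 Splenocytes from CBA mice were pressed through a screen into Hank's medium. Erythrocytes were lysed with 0.83% NH4Cl, cells washed twice and passed through cotton wool to remove dead cells. They were resuspended in RPMI 1640 with 10% FCS, L-glutamine, pyruvate and antibiotics. 2×10⁵ cells per well, Con A at 2.5 final, compounds across 0.1–10. After 3 days, MTT read as OD 550/630 nm. Mean of quadruplicate wells ±SE, Student's t-test.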"}, "Mus musculus [3]": {"tested_on": "Mus musculus", "assay": "Effect on humoral immune response in sheep red blood cells-immunized CBA mouse spleen assessed as number of antibody forming unit per 10^6 viable cells at 10 ug, ip by local hemolysis assay", "how_it_was_run": "(§3)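 Male and female CBA mice, 12 weeks old, immunized i.p. with 0.2 mL of 5% SRBC in 0.9% NaCl. Compounds (DMSO stock diluted in saline) were given i.p. 2 h later; controls received saline or diluted DMSO. Spleens were taken on day 4 and antibody-forming cells counted by local hemolysis assay per 10⁶ viable splenocytes. Mean of 5 mice per group ±SE, t-test.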"}, "Mus musculus [4]": {"tested_on": "Mus musculus", "assay": "Effect on delayed type hypersensitivity in sheep red blood cells-immunized CBA mouse assessed as foot-pad edema at 10 ug, ip", "how_it_was_run": "as §1"}, "Splenocyte [5]": {"tested_on": "Splenocyte", "assay": "Effect on cancavalin-A-induced proliferation in mouse splenocytes at 0.1 ug/ml assessed as proliferation rate by MTT assay", "how_it_was_run": "as §2"}, "Splenocyte [6]": {"tested_on": "Splenocyte", "assay": "Effect on cancavalin-A-induced proliferation in mouse splenocytes at 10 ug/ml assessed as proliferation rate by MTT assay", "how_it_was_run": "as §2"}, "Mus musculus [7]": {"tested_on": "Mus musculus", "assay": "Effect on humoral immune response in sheep red blood cells-immunized CBA mouse spleen assessed as number of antibody forming unit per 10^6 viable cells at 100 ug, ip by local hemolysis assay", "how_it_was_run": "as §3"}, "[8]": {"details": "read-out: Log10GI50 (converted)"}, "[9]": {"details": "read-out: Log10LC50 (converted)"}}}
{"smiles": "Nc1c(-c2nnco2)noc1C(=O)c1ccccc1", "values": [{"measurement": "GI50", "setting": "HOP-92; [8]", "value": 30.9, "unit": "µM"}, {"measurement": "CC50", "setting": "HOP-92; [9]", "value": "> 100", "unit": "µM"}, {"measurement": "TGI", "setting": "HOP-92; read-out: Log10TGI (converted)", "value": 97.7, "unit": "µM"}, {"measurement": "GI50", "setting": "HCC 2998; [8]", "value": 26.9, "unit": "µM"}, {"measurement": "CC50", "setting": "HCC 2998; [9]", "value": "> 100", "unit": "µM"}, {"measurement": "TGI", "setting": "HCC 2998; read-out: Log10TGI (converted)", "value": 95.5, "unit": "µM"}, {"measurement": "GI50", "setting": "SF-539; [8]", "value": 2.75, "unit": "µM"}, {"measurement": "CC50", "setting": "SF-539; [9]", "value": 64.6, "unit": "µM"}, {"measurement": "TGI", "setting": "SF-539; read-out: Log10TGI (converted)", "value": 22.4, "unit": "µM"}, {"measurement": "GI50", "setting": "NCI-H522; [8]", "value": 33.9, "unit": "µM"}, {"measurement": "CC50", "setting": "NCI-H522; [9]", "value": "> 100", "unit": "µM"}, {"measurement": "TGI", "setting": "NCI-H522; read-out: Log10TGI (converted)", "value": "> 100", "unit": "µM"}, {"measurement": "GI50", "setting": "CAKI-1; [8]", "value": 21.9, "unit": "µM"}, {"measurement": "CC50", "setting": "CAKI-1; [9]", "value": "> 100", "unit": "µM"}, {"measurement": "TGI", "setting": "CAKI-1; read-out: Log10TGI (converted)", "value": "> 100", "unit": "µM"}, {"measurement": "GI50", "setting": "U-251; [8]", "value": 16.2, "unit": "µM"}, {"measurement": "CC50", "setting": "U-251; [9]", "value": "> 100", "unit": "µM"}, {"measurement": "TGI", "setting": "U-251; read-out: Log10TGI (converted)", "value": 69.2, "unit": "µM"}, {"measurement": "GI50", "setting": "SK-MEL-2; [8]", "value": 33.1, "unit": "µM"}, {"measurement": "CC50", "setting": "SK-MEL-2; [9]", "value": "> 100", "unit": "µM"}, {"measurement": "TGI", "setting": "SK-MEL-2; read-out: Log10TGI (converted)", "value": "> 100", "unit": "µM"}, {"measurement": "GI50", "setting": "K562; [8]", "value": 57.5, "unit": "µM"}, {"measurement": "CC50", "setting": "K562; [9]", "value": "> 100", "unit": "µM"}, {"measurement": "TGI", "setting": "K562; read-out: Log10TGI (converted)", "value": "> 100", "unit": "µM"}, {"measurement": "GI50", "setting": "MOLT-4; [8]", "value": 56.2, "unit": "µM"}, {"measurement": "CC50", "setting": "MOLT-4; [9]", "value": "> 100", "unit": "µM"}, {"measurement": "TGI", "setting": "MOLT-4; read-out: Log10TGI (converted)", "value": "> 100", "unit": "µM"}, {"measurement": "GI50", "setting": "HCT-15; [8]", "value": 29.5, "unit": "µM"}, {"measurement": "CC50", "setting": "HCT-15; [9]", "value": "> 100", "unit": "µM"}, {"measurement": "TGI", "setting": "HCT-15; read-out: Log10TGI (converted)", "value": "> 100", "unit": "µM"}, {"measurement": "GI50", "setting": "LOX IMVI; [8]", "value": 28.8, "unit": "µM"}, {"measurement": "CC50", "setting": "LOX IMVI; [9]", "value": "> 100", "unit": "µM"}, {"measurement": "TGI", "setting": "LOX IMVI; read-out: Log10TGI (converted)", "value": "> 100", "unit": "µM"}, {"measurement": "GI50", "setting": "CCRF-CEM; [8]", "value": 18.2, "unit": "µM"}, {"measurement": "CC50", "setting": "CCRF-CEM; [9]", "value": "> 100", "unit": "µM"}, {"measurement": "TGI", "setting": "CCRF-CEM; read-out: Log10TGI (converted)", "value": "> 100", "unit": "µM"}]}
{"smiles": "Cc1nc(-c2ccccc2)c2onc(-c3nnc(C(=O)NCc4cccnc4)o3)c2n1", "values": [{"measurement": "Activity", "setting": "Mus musculus [1]", "value": 3.5}, {"measurement": "OD", "setting": "Splenocyte [2]", "value": 0.479}, {"measurement": "Activity", "setting": "Mus musculus [3]", "value": 1660}, {"measurement": "Activity", "setting": "Mus musculus [4]", "value": 5.9}, {"measurement": "OD", "setting": "Splenocyte [5]", "value": 0.483}, {"measurement": "OD", "setting": "Splenocyte [6]", "value": 0.482}, {"measurement": "Activity", "setting": "Mus musculus [7]", "value": 545}]}
{"smiles": "Nc1c(-c2nnc(C(=O)NCc3ccncc3)o2)noc1C(=O)c1ccccc1", "values": [{"measurement": "Activity", "setting": "Mus musculus [1]", "value": 4.9}, {"measurement": "OD", "setting": "Splenocyte [2]", "value": 0.401}, {"measurement": "Activity", "setting": "Mus musculus [3]", "value": 1361}, {"measurement": "Activity", "setting": "Mus musculus [4]", "value": 7.9}, {"measurement": "OD", "setting": "Splenocyte [5]", "value": 0.442}, {"measurement": "OD", "setting": "Splenocyte [6]", "value": 0.371}, {"measurement": "Activity", "setting": "Mus musculus [7]", "value": 574}]}
{"smiles": "C/C=C/C[C@@H](C)[C@@H](O)[C@H]1C(=O)N[C@@H](CC)C(=O)N(C)CC(=O)N(C)[C@@H](CC(C)C)C(=O)N[C@@H](C(C)C)C(=O)N(C)[C@@H](CC(C)C)C(=O)N[C@@H](C)C(=O)N[C@H](C)C(=O)N(C)[C@@H](CC(C)C)C(=O)N(C)[C@@H](CC(C)C)C(=O)N(C)[C@@H](C(C)C)C(=O)N1C", "note": "[CYCLOSPORINE]", "values": [{"measurement": "OD", "setting": "Splenocyte [2]", "value": 0.046}, {"measurement": "Activity", "setting": "Mus musculus [3]", "value": 1617}, {"measurement": "Activity", "setting": "Mus musculus [4]", "value": 6.1}, {"measurement": "OD", "setting": "Splenocyte [5]", "value": 0.07}, {"measurement": "OD", "setting": "Splenocyte [6]", "value": 0.001}, {"measurement": "Activity", "setting": "Mus musculus [7]", "value": 953}]}
